Laboratory results taken from ChEMBL document CHEMBL1143255, “Standard protecting groups create potent and selective kappa opioids: salvinorin B alkoxymethyl ethers” (Bioorg Med Chem, 2008).

Key:
[1] = target: Delta-type opioid receptor (Mus musculus, UniProt P32300); assay: Displacement of [3H]diprenorphine from mouse delta opioid receptor expressed in CHO cells; format: cell-based
Procedure, shortened: (§1)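 Competitive inhibition of [3H]diprenorphine binding to membranes from CHO cells stably transfected with human κ, rat μ or mouse δ receptor; testing blinded to compound identity and molecular mass; mean of three independent experiments in duplicate.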

[2] = target: T1, Kappa-type opioid receptor (Homo sapiens, UniProt P41145); assay: Agonist activity at human kappa opioid receptor expressed in CHO cells assessed as stimulation of [35S]GTPgammaS binding relative to U50488H; format: functional, cell-based
Procedure, shortened: (§2)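 Potency and efficacy from [35S]GTPγS binding to membranes of CHO cells stably expressing human κ receptor; testing blinded to compound identity and molecular mass.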

[3] = target: T1, Kappa-type opioid receptor; assay: Displacement of [3H]diprenorphine from human kappa opioid receptor expressed in CHO cells; format: cell-based; procedure, shortened: as §1
Mu-type opioid receptor = Mu-type opioid receptor (Rattus norvegicus, UniProt P33535); assay: Displacement of [3H]diprenorphine from rat mu opioid receptor expressed in CHO cells; format: cell-based; procedure, shortened: as §1
[4] = target: T1, Kappa-type opioid receptor; assay: Agonist activity at human kappa opioid receptor expressed in CHO cells assessed as stimulation of [35S]GTPgammaS binding; format: functional, cell-based; procedure, shortened: as §2
[5] = Selectivity for human kappa opioid receptor over rat mu opioid receptor
[6] = Selectivity for human kappa opioid receptor over mouse delta opioid receptor

T1 sequence (P41145 whole entry): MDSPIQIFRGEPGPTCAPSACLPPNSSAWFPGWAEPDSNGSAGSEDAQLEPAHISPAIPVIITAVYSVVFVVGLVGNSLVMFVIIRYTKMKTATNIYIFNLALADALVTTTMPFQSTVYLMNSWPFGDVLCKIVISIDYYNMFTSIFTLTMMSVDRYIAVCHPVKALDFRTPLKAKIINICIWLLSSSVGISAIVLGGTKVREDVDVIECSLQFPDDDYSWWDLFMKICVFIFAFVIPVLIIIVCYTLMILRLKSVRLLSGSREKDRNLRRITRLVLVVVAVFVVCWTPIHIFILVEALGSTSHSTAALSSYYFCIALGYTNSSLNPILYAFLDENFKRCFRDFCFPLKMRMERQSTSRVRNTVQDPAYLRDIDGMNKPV
Chain of Delta-type opioid receptor (P32300 whole entry): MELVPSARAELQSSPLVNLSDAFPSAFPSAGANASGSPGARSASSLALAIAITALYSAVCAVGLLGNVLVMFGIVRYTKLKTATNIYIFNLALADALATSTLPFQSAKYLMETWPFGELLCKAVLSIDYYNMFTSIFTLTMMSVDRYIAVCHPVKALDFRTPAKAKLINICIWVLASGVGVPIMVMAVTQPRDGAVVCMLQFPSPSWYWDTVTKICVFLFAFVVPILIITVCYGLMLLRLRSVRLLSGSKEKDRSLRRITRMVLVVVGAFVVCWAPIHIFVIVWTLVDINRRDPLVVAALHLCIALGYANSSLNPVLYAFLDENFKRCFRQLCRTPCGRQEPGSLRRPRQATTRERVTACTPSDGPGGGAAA
Chain of Mu-type opioid receptor (P33535 whole entry): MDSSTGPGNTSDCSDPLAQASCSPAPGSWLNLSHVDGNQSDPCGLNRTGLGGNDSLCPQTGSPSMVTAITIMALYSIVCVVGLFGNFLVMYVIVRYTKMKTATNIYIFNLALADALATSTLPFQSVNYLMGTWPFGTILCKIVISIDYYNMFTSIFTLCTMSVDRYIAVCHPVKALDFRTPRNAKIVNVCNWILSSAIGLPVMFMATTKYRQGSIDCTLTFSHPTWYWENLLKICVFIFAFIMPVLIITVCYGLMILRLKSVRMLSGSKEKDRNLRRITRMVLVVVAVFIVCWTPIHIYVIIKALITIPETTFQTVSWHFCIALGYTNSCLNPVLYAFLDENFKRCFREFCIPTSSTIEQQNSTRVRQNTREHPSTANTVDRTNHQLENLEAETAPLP

Compound | Ki [1] [nM] | Emax [2] [%] | Ki [3] [nM] | Ki (Mu-type opioid receptor) [nM] | EC50 [4] [nM] | Selectivity ratio [5] | Selectivity ratio [6] | Ki ([1]; cho) [nM] | Ki (Mu-type opioid receptor; cho) [nM]
COC(=O)[C@@H]1C[C@H](OCOCC[Si](C)(C)C)C(=O)[C@H]2[C@@]1(C)CC[C@H]1C(=O)O[C@H](c3ccoc3)C[C@]21C | > 1000 | 81 | > 1000 | > 1000 | 1660 | – | – | – | –
COC(=O)[C@@H]1C[C@H](OCOCc2ccccc2)C(=O)[C@H]2[C@@]1(C)CC[C@H]1C(=O)O[C@H](c3ccoc3)C[C@]21C [SALVINORIN B BENZYLOXYMETHYL ETHER] | > 1000 | 81 | 147 | > 1000 | 274 | – | – | – | –
CCCCOCO[C@H]1C[C@@H](C(=O)OC)[C@]2(C)CC[C@H]3C(=O)O[C@H](c4ccoc4)C[C@]3(C)[C@H]2C1=O [SALVINORIN B BUTOXYMETHYL ETHER] | > 1000 | 81 | 5.3 | > 1000 | 20 | – | – | – | –
COCCOCO[C@H]1C[C@@H](C(=O)OC)[C@]2(C)CC[C@H]3C(=O)O[C@H](c4ccoc4)C[C@]3(C)[C@H]2C1=O | > 1000 | 81 | 141 | > 1000 | 320 | – | – | – | –
COC(=O)[C@@H]1C[C@H](OCOCCF)C(=O)[C@H]2[C@@]1(C)CC[C@H]1C(=O)O[C@H](c3ccoc3)C[C@]21C | > 1000 | 81 | 1.9 | > 1000 | 3.8 | > 500 | – | – | –
CCOCO[C@H]1C[C@@H](C(=O)OC)[C@]2(C)CC[C@H]3C(=O)O[C@H](c4ccoc4)C[C@]3(C)[C@H]2C1=O [SALVINORIN B ETHOXYMETHYL ETHER] | > 1000 | 81 | 0.32 | > 1000 | 0.14 | > 3000 | > 3000 | – | –
CCOC(C)O[C@H]1C[C@@H](C(=O)OC)[C@]2(C)CC[C@H]3C(=O)O[C@H](c4ccoc4)C[C@]3(C)[C@H]2C1=O (some centres undefined) [listing 1 of 3 here] | > 1000 | – | – | > 1000 | – | – | – | – | –
COC(=O)[C@@H]1C[C@H](OCF)C(=O)[C@H]2[C@@]1(C)CC[C@H]1C(=O)O[C@H](c3ccoc3)C[C@]21C [SALVINORIN B FLUOROMETHYL ETHER] | > 1000 | 81 | 50 | > 1000 | 26 | – | – | – | –
COC(=O)[C@@H]1C[C@H](OC(C)(C)OC)C(=O)[C@H]2[C@@]1(C)CC[C@H]1C(=O)O[C@H](c3ccoc3)C[C@]21C | > 1000 | 81 | 72 | > 1000 | 72 | – | – | – | –
COC(=O)[C@@H]1C[C@H](OCOCC(F)(F)F)C(=O)[C@H]2[C@@]1(C)CC[C@H]1C(=O)O[C@H](c3ccoc3)C[C@]21C | > 1000 | 81 | 31 | > 1000 | 75 | – | – | – | –
COC(=O)[C@@H]1C[C@H](OCSC)C(=O)[C@H]2[C@@]1(C)CC[C@H]1C(=O)O[C@H](c3ccoc3)C[C@]21C [SALVINORIN B METHYLTHIOMETHYL ETHER] | > 1000 | 81 | 13 | > 1000 | 31 | – | – | – | –
COC(=O)[C@@H]1C[C@H](OCOC(C)(C)C)C(=O)[C@H]2[C@@]1(C)CC[C@H]1C(=O)O[C@H](c3ccoc3)C[C@]21C | > 1000 | 81 | 35 | > 1000 | 108 | – | – | – | –
COC(=O)[C@@H]1C[C@H](OC2CCCCO2)C(=O)[C@H]2[C@@]1(C)CC[C@H]1C(=O)O[C@H](c3ccoc3)C[C@]21C (some centres undefined) | > 1000 | 81 | 4 | > 1000 | 2.8 | – | – | – | –
CCCOCO[C@H]1C[C@@H](C(=O)OC)[C@]2(C)CC[C@H]3C(=O)O[C@H](c4ccoc4)C[C@]3(C)[C@H]2C1=O [SALVINORIN B PROPOXYMETHYL ETHER] | > 1000 | 81 | 2.2 | > 1000 | 5.2 | – | – | – | –
COC(=O)[C@@H]1C[C@H](OCOC(C)C)C(=O)[C@H]2[C@@]1(C)CC[C@H]1C(=O)O[C@H](c3ccoc3)C[C@]21C [SALVINORIN B ISOPROPOXYMETHYL ETHER] | > 1000 | 81 | 1.6 | > 1000 | 4.2 | – | – | – | –
CCO[C@H]1C[C@@H](C(=O)OC)[C@]2(C)CC[C@H]3C(=O)O[C@H](c4ccoc4)C[C@]3(C)[C@H]2C1=O [DEOXY SALVINORIN A] | – | – | – | – | 18 | – | – | – | –
CCOC(C)O[C@H]1C[C@@H](C(=O)OC)[C@]2(C)CC[C@H]3C(=O)O[C@H](c4ccoc4)C[C@]3(C)[C@H]2C1=O (some centres undefined) [listing 2 of 3 here] | – | 81 | – | – | – | – | – | – | –
CCOC(C)O[C@H]1C[C@@H](C(=O)OC)[C@]2(C)CC[C@H]3C(=O)O[C@H](c4ccoc4)C[C@]3(C)[C@H]2C1=O (some centres undefined) [listing 3 of 3 here] | – | – | – | – | – | – | – | > 1000 | > 1000
